ChEMBL document CHEMBL1641400, “Synthesis of essramycin and comparison of its antibacterial activity” (J Nat Prod, 2010)
Values after ≈ are worked out from the molar mass of the structure shown. Blank lines part the entries; values can stand above or below the compound they belong to. Active and inactive are the calls of the source. No cut-off for these calls is given here.

How the values were obtained:
Staphylococcus aureus [1] = assay: Antibacterial activity against methicillin-susceptible Staphylococcus aureus ATCC 25923 up to 64 ug/ml after 24 hrs by broth dilution assay; type: functional, organism-based
Outline: (§1)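 Triplicate broth microdilution in LB and MH broths. Overnight LB cultures were diluted 40-fold into fresh broth and shaken 1 h at 37 °C to mid-log (OD600 ≈ 0.6). They were then diluted to 5 × 10⁵ cfu/mL into 2-fold serial dilutions from 64 to 0.03 µg/mL (≤1.28% DMSO) and held 24 h at 37 °C. MIC is the lowest concentration with no visible growth. Tetracycline, vancomycin and colistin served as positive controls.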

Enterococcus faecalis [2] = assay: Antibacterial activity against Enterococcus faecalis VanB ATCC 51299 up to 64 ug/ml after 24 hrs by broth dilution assay; type: functional, organism-based; outline: as §1
Escherichia coli [3] = assay: Antibacterial activity against Escherichia coli ATCC 25922 up to 64 ug/ml after 24 hrs by broth dilution assay; type: functional, organism-based; outline: as §1
Klebsiella pneumoniae [4] = assay: Antibacterial activity against Klebsiella pneumoniae ATCC 700603 up to 64 ug/ml after 24 hrs by broth dilution assay; type: functional, organism-based; outline: as §1
Pseudomonas aeruginosa [5] = assay: Antibacterial activity against Meropenem-resistant Pseudomonas aeruginosa up to 64 ug/ml after 24 hrs by broth dilution assay; type: functional, organism-based
Outline: (§2)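 Triplicate broth microdilution in LB and in MH broth. Overnight LB cultures diluted 40-fold into fresh broth, shaken 1 h at 37 °C to mid-log (OD600 ≈ 0.6), then diluted to 5 × 10⁵ cfu/mL. Added to 2-fold serial dilutions, 64 to 0.03 µg/mL, with DMSO at most 1.28%. Incubated 24 h at 37 °C; MIC is the lowest concentration with no visible growth. Tetracycline, vancomycin and colistin served as positive controls.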

Acinetobacter baumannii [6] = assay: Antibacterial activity against Meropenem-resistant Acinetobacter baumannii up to 64 ug/ml after 24 hrs by broth dilution assay; type: functional, organism-based; outline: as §2
Staphylococcus aureus [7] = assay: Antibacterial activity against methicillin-susceptible Staphylococcus aureus ATCC 25923 after 24 hrs by disc diffusion assay; type: functional, organism-based
Outline: (§3)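 LB broth cultures were grown to mid-log (OD600 ≈ 0.6) as for broth MIC and streaked as lawns on LB agar. Sterile filter paper discs were loaded with 10 µL of 2-fold serial dilutions (32 to 1 µg/mL) and placed on the lawns. Inhibition zones were measured after 24 h at 37 °C.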

Enterococcus faecalis [8] = assay: Antibacterial activity against Enterococcus faecalis VanB ATCC 51299 after 24 hrs by disc diffusion assay; type: functional, organism-based; outline: as §3
Escherichia coli [9] = assay: Antibacterial activity against Escherichia coli ATCC 25922 after 24 hrs by disc diffusion assay; type: functional, organism-based; outline: as §3
Klebsiella pneumoniae [10] = assay: Antibacterial activity against Klebsiella pneumoniae ATCC 700603 after 24 hrs by disc diffusion assay; type: functional, organism-based; outline: as §3
Pseudomonas aeruginosa [11] = assay: Antibacterial activity against Meropenem-resistant Pseudomonas aeruginosa after 24 hrs by disc diffusion assay; type: functional, organism-based
Outline: (§4)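 LB-broth overnight cultures diluted 40-fold into fresh LB, shaken 1 h at 37 °C, to mid-log (OD600 ≈ 0.6). Lawn streaked on LB agar. Sterile filter-paper discs loaded with 10 µL of 2-fold serial dilutions, 32 to 1 µg/mL. Discs placed on plates, 24 h at 37 °C, then zone of inhibition measured.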

Acinetobacter baumannii [12] = assay: Antibacterial activity against Meropenem-resistant Acinetobacter baumannii after 24 hrs by disc diffusion assay; type: functional, organism-based; outline: as §4
Staphylococcus aureus [13] = assay: Antibacterial activity against methicillin-susceptible Staphylococcus aureus ATCC 25923 compound formulated with carboxymethylcellulose; type: functional, organism-based
Escherichia coli [14] = assay: Antibacterial activity against Escherichia coli ATCC 25922 compound formulated with carboxymethylcellulose; type: functional, organism-based
Pseudomonas aeruginosa [15] = assay: Antibacterial activity against Pseudomonas aeruginosa ATCC 10145 compound formulated with carboxymethylcellulose; type: functional, organism-based
Bacillus subtilis = assay: Antibacterial activity against Bacillus subtilis ATCC 6051 compound formulated with carboxymethylcellulose; type: functional, organism-based
HepG2 = assay: Cytotoxicity against human HepG2 cells after 24 hrs by MTT assay; type: cell-based; details: HepG2, 24 h
HEK293 = assay: Cytotoxicity against HEK293 cells after 24 hrs by MTT assay; type: cell-based; details: Homo sapiens, HEK293, 24 h
[16] = Kinetic solubility in phosphate buffer at pH 7.4; type: physicochemical
[17] = Thermodynamic solubility in phosphate buffer at pH 7.4 after 72 hrs; type: physicochemical; details: read-out: Therm_solubility
[18] = Protein binding in LB assay broth (above 30 kDa) by ultra filtration method; type: ADME; details: read-out: PB (converted)
[19] = Kinetic solubility in water; type: physicochemical
[20] = Thermodynamic solubility in water after 72 hrs; type: physicochemical; details: read-out: Therm_solubility

SMILES: Cc1cc(=O)n2nc(CC(=O)c3ccccc3)nc2[nH]1 [ESSRAMYCIN]
- inhibition (Staphylococcus aureus [1]): inactive
- inhibition (Enterococcus faecalis [2]): inactive
- inhibition (Escherichia coli [3]): inactive
- inhibition (Klebsiella pneumoniae [4]): inactive
- inhibition (Pseudomonas aeruginosa [5]): inactive
- inhibition (Acinetobacter baumannii [6]): inactive
- inhibition (Staphylococcus aureus [7]): inactive
- inhibition (Enterococcus faecalis [8]): inactive
- inhibition (Escherichia coli [9]): inactive
- inhibition (Klebsiella pneumoniae [10]): inactive
- inhibition (Pseudomonas aeruginosa [11]): inactive
- inhibition (Acinetobacter baumannii [12]): inactive
- inhibition (Staphylococcus aureus [13]): inactive
- inhibition (Escherichia coli [14]): inactive
- inhibition (Pseudomonas aeruginosa [15]): inactive
- inhibition (Bacillus subtilis): inactive
- IC50 (HepG2): > 200 µM
- IC50 (HEK293): > 200 µM

- solubility kinetic [16]: 0.15 mg/mL (≈ 559 µM)
- solubility thermodynamic at 72 h [17]: 0.898 mg/mL (≈ 3350 µM)
- fraction unbound [18]: 0.93
- solubility kinetic [19]: 0.15 mg/mL (≈ 559 µM)
- solubility thermodynamic at 72 h [20]: 0.175 mg/mL (≈ 652 µM)
SMILES: Cc1cc(=O)n2nc(CC(=O)c3ccccc3)[nH]c2n1 [ESSRAMYCIN]
